For 20 compounds, inhibition in vivo and ED50 results are on record in ChEMBL document CHEMBL1122898, “Antiulcer agents. 1. Gastric antisecretory and cytoprotective properties of substituted imidazo[1,2-a]pyridines” (1985).

Common to all, as to type: functional
In experiment [1] the test system is Canis familiaris. The experiment can be described thus: Inhibition of histamine stimulated gastric acid secretion in adult mongrel dogs at dose 5 mg/kg given intravenously. To be noted: Canis lupus familiaris, Stomach, route intravenous. A digest of the protocol: (§1)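 Dogs with Heidenhain pouches, 12–18 kg, fasted 18 h. Compound given iv in 3 mL or by gavage in 5 mL of 0.4% methylcellulose/saline, 1 h after infusion start. 30-min collections titrated. Summed 3-h AO against the same dog's control AO gives % inhibition. Usually one dog per compound.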

Experiment [2] has as its system Canis familiaris. The experiment can be described thus: Inhibition of histamine stimulated gastric acid secretion in adult mongrel dogs at dose 8 mg/kg given orally. To be noted: Canis lupus familiaris, Stomach, route oral. The essentials:
as §1

The species entered for experiment [3] is Rattus norvegicus. The experiment can be described thus: Oral gastric cytoprotective activity in the rat against ethanol-induced lesions. The settings on record: Stomach. A digest of the protocol:
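Rats fasted and water-deprived for 20 h. Compound given orally, 1–30 mg/kg in 0.4% methylcellulose/saline, 30 min before 1 mL absolute ethanol po. Killed 1 h after ethanol. Linear hemorrhagic lesion lengths totalled per stomach, expressed as group mean. ED50 by linear regression.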

Experiment [4] relates to Rattus norvegicus. In words: Gastric antisecretory activity in the pylorus-ligated rat and the reduction in acid output was measured after 4 hr by intraperitoneal (ip) administration of 40 mg/kg dose. The essentials:
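Male Charles River CD rats, 150–200 g, fasted 24 h. Pylorus ligated under Brevital anesthesia. 40 mg/kg given ip in 2.5% Tween 80 at ligation. Stomach contents collected at 4 h and titrated with 0.1 N NaOH to pH 7.0. % inhibition from mean AO, 6 treated vs 8 control rats. Student's t test.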

Experiment [5] concerns Canis familiaris. In words: Inhibition of histamine stimulated gastric acid secretion in mongrel dogs following 4 mg/kg p.o. administration. To be noted: Canis lupus familiaris, Stomach, route oral. A digest of the protocol: as §1
Experiment [6] concerns Canis familiaris. The experiment can be described thus: Inhibition of histamine stimulated gastric acid secretion in adult mongrel dogs at dose 2 mg/kg given intravenously. The settings on record: Canis lupus familiaris, Stomach, route intravenous. A digest of the protocol:
as §1

In experiment [1], `Cc1nc2c(OCCCc3ccccc3)cccn2c1CC#N` came in with an inhibition in vivo at 5 mg/kg of 80%. This compound showed an inhibition in vivo at 8 mg/kg in experiment [2] of 8%. Further, in experiment [3], the 50% effect level (ED50) was put at a dose of 4.3 mg/kg. Also, in experiment [4], testing at 40 mg/kg gave an inhibition in vivo of 64%.
Consider `Cc1nc2c(OCc3ccccc3)cccn2c1CC(N)=O`, for which at 4 mg/kg the inhibition in vivo in experiment [5] was 0%. For the same compound, the inhibition in vivo at 5 mg/kg in experiment [1] was 46%. The same compound registered an ED50 in experiment [3] of 27 mg/kg. The same compound came in with an inhibition in vivo at 40 mg/kg in experiment [4] of 28%.
Compound `Cc1nc2c(OCc3ccc(C#N)cc3)cccn2c1CC#N` yielded an inhibition in vivo at 4 mg/kg in experiment [5] of 0%. Also, the inhibition in vivo at 5 mg/kg in experiment [1] turned out to be 71%. The compound also showed an inhibition in vivo at 8 mg/kg in experiment [2] of 33%. Besides, it took a dose of 8 mg/kg to reach the 50% effect level in experiment [3] (ED50). The same compound gave an inhibition in vivo at 40 mg/kg in experiment [4] of 69%.
With `Cc1nc2c(OCc3ccccn3)cccn2c1CC#N`, the inhibition in vivo at 5 mg/kg in experiment [1] was 29%. In experiment [3], the ED50 came to 2.4 mg/kg. The inhibition in vivo at 40 mg/kg in experiment [4] was 56%.
In the case of `Cc1nc2c(COc3ccccc3)cccn2c1C`, the inhibition in vivo at 2 mg/kg in experiment [6] came out at 44%. 8 mg/kg produced 21% inhibition in vivo in experiment [2]. The same compound displayed an ED50 in experiment [3] of 6 mg/kg. Further, the inhibition in vivo at 40 mg/kg in experiment [4] was 48%.
`Cc1nc2c(OCc3ccc(F)cc3)cccn2c1CC#N`: in experiment [5], the inhibition in vivo at 4 mg/kg amounted to 35%. In addition, the inhibition in vivo at 5 mg/kg in experiment [1] stood at 95%. Further, 8 mg/kg produced 87% inhibition in vivo in experiment [2]. It took a dose of 5 mg/kg to reach the 50% effect level in experiment [3] (ED50). In experiment [4], this compound returned an inhibition in vivo at 40 mg/kg of 99%.
`CC(=O)OCc1c(C)nc2c(OCc3ccccc3)cccn12` registered an inhibition in vivo at 2 mg/kg in experiment [6] of 54%. The same compound had an inhibition in vivo at 5 mg/kg in experiment [1] of 87%. Besides, the inhibition in vivo at 8 mg/kg in experiment [2] was 24%. The compound also returned an ED50 in experiment [3] of 5.5 mg/kg. The same compound gave an inhibition in vivo at 40 mg/kg in experiment [4] of 88%.
Turning to `Cc1nc2c(C[S+]([O-])c3ccccc3)cccn2c1C` (centres undefined), in experiment [6], the inhibition in vivo at 2 mg/kg was determined as 0%. At 40 mg/kg the inhibition in vivo in experiment [4] was 42%.
Compound `Cc1nc2c(OCc3ccccc3)cccn2c1C(C)(C)C#N` returned an inhibition in vivo at 5 mg/kg in experiment [1] of 0%. Besides, the ED50 in experiment [3] turned out to be 12.3 mg/kg. Further, the inhibition in vivo at 40 mg/kg in experiment [4] came to 57%.
For the compound `Cc1nc2c(N(C)Cc3ccccc3)cccn2c1CC#N`, the inhibition in vivo at 2 mg/kg in experiment [6] stood at 46%. This compound registered an inhibition in vivo at 4 mg/kg in experiment [5] of 23%. Also, the inhibition in vivo at 40 mg/kg in experiment [4] was 94%.
For `Cc1nc2c(OCc3ccccc3)cccn2c1CCC#N`, 5 mg/kg produced 20% inhibition in vivo in experiment [1]. This compound returned an ED50 in experiment [3] of 1.5 mg/kg. The inhibition in vivo at 40 mg/kg in experiment [4] is 40%.
Turning to `Cc1nc2c(OCc3ccc(C(C)(C)C)cc3)cccn2c1CC#N`, in experiment [5], the inhibition in vivo at 4 mg/kg is 37%. In experiment [1], the inhibition in vivo at 5 mg/kg turned out to be 52%. In experiment [2], this compound yielded an inhibition in vivo at 8 mg/kg of 47%. In experiment [4], this compound yielded an inhibition in vivo at 40 mg/kg of 47%.
`c1ccc(COc2cccn3c4c(nc23)CCCC4)cc1`: the inhibition in vivo at 2 mg/kg in experiment [6] is 24%. The compound also had an inhibition in vivo at 8 mg/kg in experiment [2] of 28%.
Consider `Cc1nc2cc(CCc3ccccc3)ccn2c1CC#N`, for which testing at 2 mg/kg in experiment [6] gave an inhibition in vivo of 26%. In addition, in experiment [3], the 50% effect level (ED50) was put at a dose of 3 mg/kg. The same compound had an inhibition in vivo at 40 mg/kg in experiment [4] of 11%.
For `Cc1nc2c(OCc3cccnc3)cccn2c1CC#N`, 5 mg/kg produced 8% inhibition in vivo in experiment [1]. The compound also gave an ED50 in experiment [3] of 7.4 mg/kg. Further, the inhibition in vivo at 40 mg/kg in experiment [4] stood at 46%.
The corresponding values for `Cc1nc2c([S+]([O-])Cc3ccccc3)cccn2c1CC#N` (centres undefined) are 26%, 5 mg/kg and 37%.
`Cc1nc2c(SCc3ccccc3)cccn2c1CC#N` yielded an inhibition in vivo at 5 mg/kg in experiment [1] of 89%. Moreover, the inhibition in vivo at 8 mg/kg in experiment [2] is 2%. This compound also showed an ED50 in experiment [3] of 7 mg/kg. Further, the inhibition in vivo at 40 mg/kg in experiment [4] is 22%.
Take `Cc1nc2c(OCc3ccc(Cl)c(Cl)c3)cccn2c1CC#N`: the inhibition in vivo at 2 mg/kg in experiment [6] was 89%. This compound also came in with an inhibition in vivo at 4 mg/kg in experiment [5] of 16%. 8 mg/kg produced 23% inhibition in vivo in experiment [2]. The compound further showed a 50% effective dose (ED50) in experiment [3] of 6 mg/kg. Also, 40 mg/kg produced 42% inhibition in vivo in experiment [4].
In experiment [5], `Cc1nc2c(OCc3ccccc3F)cccn2c1CC#N` had an inhibition in vivo at 4 mg/kg of 34%. In experiment [1], this compound had an inhibition in vivo at 5 mg/kg of 97%. In experiment [2], the inhibition in vivo at 8 mg/kg came to 65%. This compound had an ED50 in experiment [3] of 6 mg/kg. Further, the inhibition in vivo at 40 mg/kg in experiment [4] turned out to be 96%.
Regarding `Cc1nc2c(OCc3ccccc3)cccn2c1C(C)C#N` (centres undefined), in experiment [6], the inhibition in vivo at 2 mg/kg came out at 4%. At 8 mg/kg the inhibition in vivo in experiment [2] was 1%. Further, the ED50 in experiment [3] is 2.9 mg/kg. Further, at 40 mg/kg the inhibition in vivo in experiment [4] was 74%.

For orientation: inhibition in vivo means the relative decrease from the control value, in per cent. By ED50 is commonly meant the midpoint of the dose-response relation. High values mean weaker potency, low ones greater potency.
